This note sets out measurements from ChEMBL document CHEMBL1153279, “Antioxidant and antiradical activities of resorcinarene tetranitroxides” (Bioorg Med Chem Lett, 2009).

Series [1] can be described thus: Antiradical activity against 2,2'-azobis-amidinopropane-induced linoleic acid peroxidation assessed as ratio of total oxyradical scavenging capacity to Trolox C. In kind it is physicochemical. A digest of the protocol:
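Linoleic acid (0.63 mM) was autoxidized by 1 mM ABAP in 0.05 M phosphate buffer (pH 7.4) with 0.02% Lubrol, in air at 37 °C. Conjugated-diene formation was followed at 234 nm. Inhibitor was added once autoxidation ran at constant rate. Efficiency is expressed relative to Trolox C, with stoichiometric factors taken from lag-time ratios and Trolox n set at 2.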

Series [2] has as its system Radical scavenging activity. Kind of series: Antioxidant activity assessed as [drug]/[DPPH]causing 50% DPPH radical scavenging activity after 5 mins. In kind it is functional. A digest of the protocol:
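DPPH reacted with scavenger at 25 °C in 1.5 mL EtOH plus 0.5 mL 0.2 M acetate buffer (pH 5.5). DPPH started at 50–100 µM and test scavengers at 0.5–25 µM. Percent DPPH scavenging was read after 5 min and plotted against the [scavenger]/[DPPH] ratio. ECR50 is the ratio giving 50% scavenging.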
In general terms: The DPPH test is a chemical assay of radical scavenging.

As to `Oc1cccc(O)c1` [RESORCINOL], the Ratio in series [1] was found to be 1.7. Further, the Activity in series [2] is 0.29.
Taken in the same sequence, the figures for `CC1(C)CC(O)CC(C)(C)N1[O]` [TEMPOL] were 0.4 and 64.
